The values below come from ChEMBL document CHEMBL1800024, “A novel class of trans-methylpyrazoline analogs of combretastatins: synthesis and in-vitro biological testing” (Eur J Med Chem, 2011).

Structures are written as SMILES. ≈ marks a conversion by molar mass, not a printed value.

One data set has as its system L1210. The data set is described as follows: Cytotoxicity against mouse L1210 cells after 72 hrs by MTT assay. The following applies: L1210, 72 h. Format: functional, cell-based. The method in brief: (§1)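 Murine B16 melanoma and L1210 lymphoma cells in culture were exposed to compound continuously for 72 h. Viability was read by MTT assay, and IC₅₀ was derived from growth inhibition.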
(Tetrazolium dyes change colour on reduction, which living cells bring about.)

The next data set concerns B16. The experiment in a line: Cytotoxicity against mouse B16 cells after 72 hrs by MTT assay. The data set is classed as functional, cell-based. The following applies: B16, 72 h. The method in brief:
as §1

For a further data set, the system named is HL-60(TB). The experiment in a line: Growth inhibition of human HL-60(TB) cells. The data set is classed as functional.
The next data set relates to MOLT-4. The data set is described as follows: Growth inhibition of human MOLT4 cells. Format: functional.
The next data set deals with NCI-H23. The data set is described as follows: Growth inhibition of human NCI-H23 cells. Format: functional.
In another data set the test system is NCI-H322M. The data set is described as follows: Growth inhibition of human NCI-H322M cells. Format: functional.
The next data set concerns NCI-H522. The experiment in a line: Growth inhibition of human NCI-H522 cells. The data set is classed as functional.
The test system of a further data set is HCT-116. The experiment in a line: Growth inhibition of human HCT116 cells. Format: functional.
A further data set has as its system SF-295. The data set is described as follows: Growth inhibition of human SF295 cells. Format: functional.
The subject of a further data set is SF-539. The data set is described as follows: Growth inhibition of human SF539 cells. Format: functional.
In the next data set the test system is SNB-19. The experiment in a line: Growth inhibition of human SNB19 cells. The data set is classed as functional.
In the next data set the test system is U-251. The experiment in a line: Growth inhibition of human U251 cells. The data set is classed as functional.
In the next data set the test system is LOX IMVI. The data set is described as follows: Growth inhibition of human LOXIMVI cells. The data set is classed as functional.
Another data set relates to Malme-3M. The experiment in a line: Growth inhibition of human MALME-3M cells. Format: functional.
The subject of the next data set is SK-MEL-5. The data set is described as follows: Growth inhibition of human SK-MEL-5 cells. The data set is classed as functional.
The test system of another data set is UACC-257. The data set is described as follows: Growth inhibition of human UACC257 cells. The data set is classed as functional.
The test system of the next data set is SK-OV-3. The experiment in a line: Growth inhibition of human SKOV3 cells. The data set is classed as functional.
For another data set, the system named is CAKI-1. The experiment in a line: Growth inhibition of human Caki1 cells. Format: functional.
The test system of the next data set is RXF 393. The experiment in a line: Growth inhibition of human RXF393 cells. Format: functional.
For another data set, the system named is MDA-MB-231. The experiment in a line: Growth inhibition of human MDA-MB-231 cells. The data set is classed as functional.
A further data set concerns BT-549. The experiment in a line: Growth inhibition of human BT549 cells. Format: functional.
A further data set relates to T47D. The data set is described as follows: Growth inhibition of human T47D cells. Format: functional. The following applies: read-out: pTGI.
The subject of data set [1] is MDA-MB-435. The experiment in a line: Cytotoxicity against human MDA-MB-435 cells after 48 hrs by SRB assay. Format: functional, cell-based. The following applies: MDA-MB-435, 48 h. On the technique in general: In SRB staining, fixed cells bind dye roughly in proportion to their protein.
The test system of the next data set is A10. The data set is described as follows: Induction of interphase microtubule depolymerization in rat A10 cells. Format: functional, cell-based.
Data set [2] has as its system MDA-MB-435. The data set is described as follows: Ratio of EC50 for interphase microtubule depolymerization in rat A10 cells to IC50 for cytotoxicity against human MDA-MB-435 cells. Format: functional.
Data set [3] can be described thus: Aqueous solubility of the compound. The data set is classed as physicochemical. The method in brief:
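Maximum aqueous solubility was measured with a modified filter-plate solubility protocol.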

For orientation: IC50 means the concentration at which inhibition is half-maximal. The GI50 is the concentration at which growth is held to half of that of the control. The low end stands for more potent growth inhibition, the high end for less potent growth inhibition. One may read the EC50 as the concentration that produces a half-maximal response. A low value points to a more potent agent. A word on the solubility: it is the concentration that dissolves in the medium under given conditions. A lower solubility goes with little dissolved substance. `COc1ccc([C@H]2[C@H](c3cc(OC)c(OC)c(OC)c3)C(C)=NN2C(C)=O)cc1O` (relative stereo): the 50% inhibitory concentration (IC50) with L1210 was 3.3 µM; in the data set with B16 it was 6.8 µM; with MDA-MB-435 [1] it was 0.9 µM. The GI50 with HL-60(TB) is 1.78 µM; in the data set on MOLT-4 it was 5.75 µM; in the data set on NCI-H23 it was 3.72 µM; in the data set on NCI-H322M it was 4.27 µM; in the data set with NCI-H522 it was 0.372 µM; in the data set with HCT-116, 3.02 µM. Moreover, the concentration for 50% growth inhibition (GI50) in the data set with SF-295 was 2.57 µM; in the data set on SF-539, 0.741 µM; in the data set on SNB-19 it was 4.37 µM; in the data set on U-251, 3.24 µM; with LOX IMVI it was 2.24 µM; with Malme-3M, 0.891 µM. Moreover, the GI50 was 1.17 µM in the data set with SK-MEL-5; greater than 100 µM with UACC-257; 2.19 µM with SK-OV-3; 5.37 µM with CAKI-1; 3.09 µM with RXF 393; 4.07 µM with MDA-MB-231. The molecule also showed a GI50 in the data set with BT-549 of 1.45 µM. For the same molecule, the TGI was 7.76 µM in the data set on HL-60(TB) (read-out: pTGI (converted)); greater than 100 µM in the data set on MOLT-4 (read-out: pTGI); greater than 100 µM with NCI-H23 (read-out: pTGI); 51.3 µM in the data set with NCI-H322M (read-out: pTGI (converted)); 11.7 µM in the data set on NCI-H522 (read-out: pTGI (converted)); 34.7 µM with HCT-116 (read-out: pTGI (converted)). The TGI in the data set on SF-295 (read-out: pTGI) is greater than 100 µM; in the data set with SF-539 (read-out: pTGI (converted)), 4.37 µM; in the data set on SNB-19 (read-out: pTGI), greater than 100 µM; in the data set on U-251 (read-out: pTGI) it was greater than 100 µM; with LOX IMVI (read-out: pTGI), greater than 100 µM; with Malme-3M (read-out: pTGI), greater than 100 µM. Besides, the TGI with SK-MEL-5 (read-out: pTGI (converted)) was 14.1 µM; in the data set on UACC-257 (read-out: pTGI) it was greater than 100 µM; with SK-OV-3 (read-out: pTGI (converted)) it was 9.55 µM; in the data set on CAKI-1 (read-out: pTGI) it was greater than 100 µM; in the data set on RXF 393 (read-out: pTGI), greater than 100 µM; in the data set with MDA-MB-231 (read-out: pTGI) it was greater than 100 µM. Besides, the TGI with BT-549 (read-out: pTGI) and with T47D was greater than 100 µM throughout. This molecule came in with a concentration giving a half-maximal response (EC50) in the data set on A10 of 4.1 µM. In the data set on MDA-MB-435 [2], the Ratio is given as 4.5. Further, the solubility in data set [3] came to 372 µM (≈ 154 µg/mL).
Regarding `COc1ccc(/C=C\c2cc(OC)c(OC)c(OC)c2)cc1O` [COMBRETASTATIN A4], the half-inhibitory concentration (IC50) in the data set on L1210 was 0.003 µM; with B16 it was 0.002 µM.
For the molecule `COc1cc([C@@H]2C(C)=NN(C(C)=O)[C@H]2c2cccc([N+](=O)[O-])c2)cc(OC)c1OC` (relative stereo), the IC50 with L1210 and in the data set with B16 was greater than 100 µM in each case.
As for `COc1cc([C@@H]2C(C)=NN(C(C)=O)[C@H]2c2ccc(C)cc2)cc(OC)c1OC` (relative stereo), the IC50 in the data set on L1210 was 6 µM; with B16, 45.5 µM.
On to `COc1ccc([C@H]2[C@H](c3cc(OC)c(OC)c(OC)c3)C(C)=NN2C(C)=O)cc1[N+](=O)[O-]` (relative stereo), for which the concentration for half-maximal inhibition (IC50) is 32.5 µM in the data set with L1210 and greater than 100 µM in the data set with B16.
In the case of `COc1cc([C@@H]2C(C)=NN(C(C)=O)[C@H]2c2ccc(Cl)cc2)cc(OC)c1OC` (relative stereo), the half-inhibitory concentration (IC50) in the data set on L1210 and in the data set with B16 was greater than 100 µM each time.
Take `COc1cc([C@@H]2C(C)=NN(C(C)=O)[C@H]2c2ccc(Cl)c(Cl)c2)cc(OC)c1OC` (relative stereo): the IC50 in the data set with L1210 was 36 µM; in the data set with B16 it was greater than 100 µM.
Consider `COc1ccc([C@H]2[C@H](c3cc(OC)c(OC)c(OC)c3)C(C)=NN2C(C)=O)cc1OC` (relative stereo), for which the figures for the half-inhibitory concentration (IC50) in the data set with L1210 and in the data set with B16 were 34 µM and greater than 100 µM, respectively.
The matching figures for `COc1cc([C@@H]2C(C)=NN(C(C)=O)[C@H]2c2cc(OC)c(OC)c(OC)c2)cc(OC)c1OC` (relative stereo): greater than 100 µM and greater than 100 µM.
`COc1cc([C@@H]2C(C)=NN(C(C)=O)[C@H]2c2ccc(Br)cc2)cc(OC)c1OC` (relative stereo): the IC50 in the data set on L1210 was 33 µM; in the data set on B16, greater than 100 µM.
For `COc1ccc(OC)c([C@H]2[C@H](c3cc(OC)c(OC)c(OC)c3)C(C)=NN2C(C)=O)c1` (relative stereo), the IC50 in the data set on L1210 and with B16 was greater than 100 µM each time.
As to `COc1cc([C@@H]2C(C)=NN(C(C)=O)[C@H]2c2ccccc2)cc(OC)c1OC` (relative stereo), the IC50 is 47 µM in the data set with L1210 and greater than 100 µM with B16.
With `COc1cc([C@@H]2C(C)=NN(C(C)=O)[C@H]2c2ccc([N+](=O)[O-])cc2)cc(OC)c1OC` (relative stereo), the concentration for half-maximal inhibition (IC50) in the data set on L1210 and in the data set on B16 was greater than 100 µM in each case.
Consider `COc1ccc([C@H]2[C@H](c3cc(OC)c(OC)c(OC)c3)C(C)=NN2C(C)=O)cc1` (relative stereo), for which the values for the IC50 in the data set on L1210 and with B16 were 8.4 µM and 95 µM, respectively.
